# According to ChEMBL document CHEMBL4014325:
# Calls of active or inactive are those of the source. No cut-off for these calls is given here.
# Experiments:
# [1] = Cytotoxicity against human HT-29 cells assessed as cell survival at 5 uM after 8 hrs by alamar blue assay relative to control; type: cell-based; conditions: read-out: Survival
# Outline: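 Cells cultured overnight, then exposed to compound at 5 μM for 8 h. Viability read by Alamar Blue per kit instructions. Table reports n=3.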
# [2] = target: Cystic fibrosis transmembrane conductance regulator (Homo sapiens) (UniProt P13569); test: Inhibition of human wild type CFTR expressed in FRT cells co-expressing halide sensitive YFP-H148Q assessed as reduction in forskolin induced cAMP activated chloride conductance by measuring decrease in iodide influx after 15 mins by fluorescence assay; type: cell-based
# Outline: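 FRT cells co-expressing YFP and wild-type CFTR, washed with PBS. Incubated 15 min with compound in PBS containing 20 μM forskolin. Plate reader baseline 2 s, then 12 s after rapid addition of I⁻-containing solution; initial I⁻ influx rate computed.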
# [3] = Metabolic stability in rat liver microsomes assessed as compound remaining in presence of NADPH at 10 uM after 180 mins by LC/MS analysis; type: ADME, microsome; conditions: read-out: Stability
# Outline: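 10 μM compound shaken at 37 °C with rat liver microsomes (1 mg protein/mL) in 100 mM potassium phosphate buffer with 1 mM NADPH, sampled at 2–180 min. Quenched on ice with ice-cold ethyl acetate, centrifuged, supernatant dried and redissolved. Parent compound quantified by C₁₈ reverse-phase LC/MS (5–95% acetonitrile gradient); mean ± SEM, n=3.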
# [4] = Kinetic aqueous solubility of compound in PBS by titration method; type: physicochemical; conditions: buffer
# Outline: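 Increasing quantities of a 30 mM DMSO stock added to 2 mL aliquots of PBS. Kinetic solubility taken from the titration point.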
# [5] = target: T1, Anoctamin-1 (Mus musculus) (UniProt Q8BHY3); test: Inhibition of TMEM16A in CD1 mouse ileum assessed as reduction in intestinal smooth muscle contraction
# T1 sequence (whole entry): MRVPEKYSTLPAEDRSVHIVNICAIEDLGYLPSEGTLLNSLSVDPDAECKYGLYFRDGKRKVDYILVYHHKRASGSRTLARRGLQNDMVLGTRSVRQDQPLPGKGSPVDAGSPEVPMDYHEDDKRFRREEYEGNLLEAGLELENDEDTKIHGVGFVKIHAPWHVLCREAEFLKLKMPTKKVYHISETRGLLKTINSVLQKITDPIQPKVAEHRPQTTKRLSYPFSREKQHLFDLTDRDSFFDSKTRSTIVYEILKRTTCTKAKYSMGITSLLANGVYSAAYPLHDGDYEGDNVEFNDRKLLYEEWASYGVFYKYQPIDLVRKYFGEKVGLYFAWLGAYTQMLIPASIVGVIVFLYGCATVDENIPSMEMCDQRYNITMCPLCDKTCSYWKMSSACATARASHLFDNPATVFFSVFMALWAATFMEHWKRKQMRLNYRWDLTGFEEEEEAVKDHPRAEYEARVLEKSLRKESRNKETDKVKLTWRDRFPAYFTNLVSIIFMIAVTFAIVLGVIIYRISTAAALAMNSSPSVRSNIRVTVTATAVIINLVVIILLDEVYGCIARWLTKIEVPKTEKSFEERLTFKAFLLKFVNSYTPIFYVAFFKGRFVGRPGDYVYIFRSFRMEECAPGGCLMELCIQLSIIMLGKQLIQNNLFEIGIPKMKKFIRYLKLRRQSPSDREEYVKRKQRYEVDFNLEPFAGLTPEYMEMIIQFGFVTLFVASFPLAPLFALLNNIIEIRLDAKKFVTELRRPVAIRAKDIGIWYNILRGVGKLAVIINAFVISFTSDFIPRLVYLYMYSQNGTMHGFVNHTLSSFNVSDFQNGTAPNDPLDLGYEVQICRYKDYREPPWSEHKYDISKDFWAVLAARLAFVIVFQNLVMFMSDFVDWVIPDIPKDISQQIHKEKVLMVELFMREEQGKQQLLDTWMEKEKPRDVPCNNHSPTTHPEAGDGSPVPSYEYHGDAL
# Outline: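 Ileal segments of ~2 cm from adult CD1 mice killed by avertin overdose (200 mg/kg), ends tied, mounted on a force transducer. […] Stabilised 60 min at 0.5 g resting tension with changes every 15 min. Compound added to the bath; spontaneous isometric contractions recorded; three separate experiments.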
# [6] = Stability of compound in aqueous solution at 100 uM after 1 day by ESI-LCMS analysis; type: physicochemical; conditions: read-out: Stability
# Outline: (§1)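 Duplicate samples of 100 μM compound in H₂O (20% DMSO) with 100 μM 5-chloro-3-phenyl-2,1-benzisoxazole as internal standard. Kept at 25 °C for 3 days and analysed daily by ESI-LCMS for the parent compound and the oxalamic acid degradation product.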
# [7] = Stability of compound in aqueous solution at 100 uM after 2 days by ESI-LCMS analysis; type: physicochemical; conditions: read-out: Stability; outline: as §1
# [8] = Stability of compound in DMSO; type: physicochemical
# [9] = target: T2, Anoctamin-1 (Homo sapiens) (UniProt Q5XXA6); conditions: 250 nM
# T2 sequence (whole entry): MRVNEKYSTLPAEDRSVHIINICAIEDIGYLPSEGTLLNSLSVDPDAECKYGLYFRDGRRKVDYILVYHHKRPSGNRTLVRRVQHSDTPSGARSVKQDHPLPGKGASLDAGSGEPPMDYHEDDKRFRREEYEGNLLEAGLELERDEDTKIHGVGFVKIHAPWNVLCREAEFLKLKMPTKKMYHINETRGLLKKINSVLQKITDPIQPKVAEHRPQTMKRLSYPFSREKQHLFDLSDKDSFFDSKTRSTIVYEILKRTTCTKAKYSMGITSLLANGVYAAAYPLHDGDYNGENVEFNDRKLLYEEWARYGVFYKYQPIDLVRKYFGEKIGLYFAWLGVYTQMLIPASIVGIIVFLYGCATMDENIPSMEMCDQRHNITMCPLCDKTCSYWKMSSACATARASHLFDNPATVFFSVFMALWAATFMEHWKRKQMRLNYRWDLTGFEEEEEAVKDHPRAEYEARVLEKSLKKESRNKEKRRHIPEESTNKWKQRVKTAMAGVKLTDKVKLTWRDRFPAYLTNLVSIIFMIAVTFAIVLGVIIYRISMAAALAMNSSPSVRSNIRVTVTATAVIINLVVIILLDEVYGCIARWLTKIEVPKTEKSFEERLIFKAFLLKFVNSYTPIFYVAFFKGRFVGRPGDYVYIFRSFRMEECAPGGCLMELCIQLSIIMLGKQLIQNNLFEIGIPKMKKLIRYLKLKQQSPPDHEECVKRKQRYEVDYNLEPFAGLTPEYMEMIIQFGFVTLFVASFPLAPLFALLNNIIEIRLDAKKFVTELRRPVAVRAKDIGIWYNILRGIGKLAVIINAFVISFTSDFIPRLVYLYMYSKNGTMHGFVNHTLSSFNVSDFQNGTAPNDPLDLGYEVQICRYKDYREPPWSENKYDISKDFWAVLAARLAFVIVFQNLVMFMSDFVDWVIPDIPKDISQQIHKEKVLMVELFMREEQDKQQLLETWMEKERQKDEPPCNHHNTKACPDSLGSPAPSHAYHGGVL
# [10] = target: T2, Anoctamin-1 (Homo sapiens); conditions: 250 nM; remark: listed apart in the source
# [11] = target: T2, Anoctamin-1 (Homo sapiens); conditions: 1 uM
# [12] = target: T2, Anoctamin-1 (Homo sapiens); conditions: 1 uM; remark: listed apart in the source
# [13] = target: T2, Anoctamin-1 (Homo sapiens); conditions: 1 uM; remark: listed apart in the source
# Chain of Cystic fibrosis transmembrane conductance regulator (Homo sapiens) (P13569 whole entry, looked up): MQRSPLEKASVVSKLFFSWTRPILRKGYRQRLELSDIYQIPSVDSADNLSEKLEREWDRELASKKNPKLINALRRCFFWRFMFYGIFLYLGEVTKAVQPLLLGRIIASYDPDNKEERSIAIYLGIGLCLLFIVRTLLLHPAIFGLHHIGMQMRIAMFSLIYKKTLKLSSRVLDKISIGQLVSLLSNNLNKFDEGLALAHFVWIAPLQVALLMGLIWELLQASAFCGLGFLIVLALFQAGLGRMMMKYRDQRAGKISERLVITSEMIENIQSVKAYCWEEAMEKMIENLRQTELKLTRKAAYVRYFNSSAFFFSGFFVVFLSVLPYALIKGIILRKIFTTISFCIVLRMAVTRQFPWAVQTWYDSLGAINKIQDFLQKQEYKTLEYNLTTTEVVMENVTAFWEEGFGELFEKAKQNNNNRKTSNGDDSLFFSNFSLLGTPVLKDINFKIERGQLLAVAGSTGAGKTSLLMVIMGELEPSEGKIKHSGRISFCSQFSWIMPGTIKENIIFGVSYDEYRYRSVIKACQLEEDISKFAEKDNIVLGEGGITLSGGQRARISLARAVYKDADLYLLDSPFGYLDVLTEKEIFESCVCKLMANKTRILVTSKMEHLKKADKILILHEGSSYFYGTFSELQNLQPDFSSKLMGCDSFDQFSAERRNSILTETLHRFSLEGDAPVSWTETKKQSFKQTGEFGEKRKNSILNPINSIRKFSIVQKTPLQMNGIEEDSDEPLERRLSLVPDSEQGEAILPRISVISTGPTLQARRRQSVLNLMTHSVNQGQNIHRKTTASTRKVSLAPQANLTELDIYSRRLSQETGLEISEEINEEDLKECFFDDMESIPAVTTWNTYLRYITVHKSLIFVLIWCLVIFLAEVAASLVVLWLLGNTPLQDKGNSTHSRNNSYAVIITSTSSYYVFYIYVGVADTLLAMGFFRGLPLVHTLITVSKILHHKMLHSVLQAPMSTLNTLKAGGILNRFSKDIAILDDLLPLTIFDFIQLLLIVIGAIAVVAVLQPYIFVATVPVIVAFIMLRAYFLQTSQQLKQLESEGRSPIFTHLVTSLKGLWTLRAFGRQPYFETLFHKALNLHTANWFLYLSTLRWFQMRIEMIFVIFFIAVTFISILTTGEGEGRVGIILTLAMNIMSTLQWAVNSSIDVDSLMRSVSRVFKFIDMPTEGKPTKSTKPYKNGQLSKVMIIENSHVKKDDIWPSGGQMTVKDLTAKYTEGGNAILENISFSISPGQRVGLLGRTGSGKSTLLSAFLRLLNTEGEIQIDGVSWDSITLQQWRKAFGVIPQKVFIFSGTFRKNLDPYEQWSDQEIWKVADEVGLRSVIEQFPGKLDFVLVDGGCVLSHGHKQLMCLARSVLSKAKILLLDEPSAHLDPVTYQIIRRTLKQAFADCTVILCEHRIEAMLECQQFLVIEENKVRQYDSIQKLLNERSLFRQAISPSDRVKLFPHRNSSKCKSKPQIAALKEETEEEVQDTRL
smiles,measurement,setting,value
Cc1ccccc1NC(=O)c1c(NC(=O)C(F)(F)Br)sc2c1CCCCC2,"viability at 8 h, 5 µM",[1],97%
same,inhibition,[2],inactive
same,"remaining at 3 h, 10 µM",[3],30%
same,Kinetic_solubility,[4],40 µg/mL
same,inhibition,[5],Dose-dependent effect
same,"remaining at 24 h, 100 µM",[6],72%
same,"remaining at 48 h, 100 µM",[7],30%
same,Stability,[8],> 6 months
same,inhibition,[9],Active
same,inhibition,[10],inactive
same,inhibition,[11],Active
same,inhibition,[12],Active
same,inhibition,[13],Active
